ChEMBL document CHEMBL1240365, “Effects of ceftobiprole and oxacillin on mecA expression in methicillin-resistant Staphylococcus aureus clinical isolates” (2010)
Converted amounts (≈) assume the structure as drawn.

Key:
Type in all cases: functional
Staphylococcus aureus [1] = experiment: Induction of mecA gene expression in beta-lactamase positive SCCmec type 3 methicillin-resistant Staphylococcus aureus isolate 12662 at MIC after 1 hr by multiplex PCR method
Staphylococcus aureus [2] = experiment: Induction of mecA gene expression in beta-lactamase positive SCCmec type 4a methicillin-resistant Staphylococcus aureus isolate 12639 at MIC after 1 hr by multiplex PCR method
Staphylococcus aureus [3] = experiment: Induction of mecA gene expression in beta-lactamase positive SCCmec type 1 methicillin-resistant Staphylococcus aureus isolate 12575 at MIC after 1 hr by multiplex PCR method
Staphylococcus aureus [4] = experiment: Induction of mecA gene expression in beta-lactamase positive SCCmec type nontypeable methicillin-resistant Staphylococcus aureus isolate 17329 at MIC after 1 hr by multiplex PCR method
Staphylococcus aureus [5] = experiment: Induction of mecA gene expression in beta-lactamase positive SCCmec type 1 methicillin-resistant Staphylococcus aureus isolate 12192 at MIC after 1 hr by multiplex PCR method
Staphylococcus aureus [6] = experiment: Induction of mecA gene expression in beta-lactamase positive SCCmec type 3 methicillin-resistant Staphylococcus aureus isolate 14567 at MIC after 1 hr by multiplex PCR method
Staphylococcus aureus [7] = experiment: Antibacterial activity against beta-lactamase positive SCCmec type 3 methicillin-resistant Staphylococcus aureus isolate 14567 by broth microdilution method
Outline: (§1)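 MIC by broth microdilution in cation-adjusted Mueller-Hinton broth per CLSI recommendations. The isolates were mecA-positive MRSA, SCCmec-typed mainly by multiplex PCR. Every isolate was beta-lactamase positive by whole-cell nitrocefin hydrolysis.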

Staphylococcus aureus [8] = experiment: Induction of mecA gene expression in beta-lactamase positive SCCmec type 2 methicillin-resistant Staphylococcus aureus isolate 17357 at MIC after 1 hr by multiplex PCR method
Staphylococcus aureus [9] = experiment: Induction of mecA gene expression in beta-lactamase positive SCCmec type 3 methicillin-resistant Staphylococcus aureus isolate 12597 at MIC after 1 hr by multiplex PCR method
Staphylococcus aureus [10] = experiment: Induction of mecA gene expression in beta-lactamase positive SCCmec type 2 methicillin-resistant Staphylococcus aureus isolate 11521 at MIC after 1 hr by multiplex PCR method
Staphylococcus aureus [11] = experiment: Induction of mecA gene expression in beta-lactamase positive SCCmec type 4a methicillin-resistant Staphylococcus aureus isolate 14145 at MIC after 1 hr by multiplex PCR method
Staphylococcus aureus [12] = experiment: Antibacterial activity against beta-lactamase positive SCCmec type 2 methicillin-resistant Staphylococcus aureus isolate 17357 by broth microdilution method; outline: as §1
Staphylococcus aureus [13] = experiment: Antibacterial activity against beta-lactamase positive SCCmec type 1 methicillin-resistant Staphylococcus aureus isolate 11631 by broth microdilution method; outline: as §1
Staphylococcus aureus [14] = experiment: Antibacterial activity against beta-lactamase positive SCCmec type 2 methicillin-resistant Staphylococcus aureus isolate 15855 by broth microdilution method; outline: as §1
Staphylococcus aureus [15] = experiment: Induction of mecA gene expression in beta-lactamase positive SCCmec type 2 methicillin-resistant Staphylococcus aureus isolate 15855 at MIC after 1 hr by multiplex PCR method
Staphylococcus aureus [16] = experiment: Antibacterial activity against beta-lactamase positive SCCmec type nontypeable methicillin-resistant Staphylococcus aureus isolate 17329 by broth microdilution method; outline: as §1
Staphylococcus aureus [17] = experiment: Antibacterial activity against beta-lactamase positive SCCmec type 4a methicillin-resistant Staphylococcus aureus isolate 12639 by broth microdilution method; outline: as §1
Staphylococcus aureus [18] = experiment: Antibacterial activity against beta-lactamase positive SCCmec type 4a methicillin-resistant Staphylococcus aureus isolate 11617 by broth microdilution method; outline: as §1
Staphylococcus aureus [19] = experiment: Antibacterial activity against beta-lactamase positive SCCmec type 5 methicillin-resistant Staphylococcus aureus isolate 12868 by broth microdilution method; outline: as §1
Staphylococcus aureus [20] = experiment: Antibacterial activity against beta-lactamase positive SCCmec type 4a methicillin-resistant Staphylococcus aureus isolate 14145 by broth microdilution method; outline: as §1
Staphylococcus aureus [21] = experiment: Antibacterial activity against beta-lactamase positive SCCmec type 2 methicillin-resistant Staphylococcus aureus isolate 17256 by broth microdilution method; outline: as §1
Staphylococcus aureus [22] = experiment: Induction of mecA gene expression in beta-lactamase positive SCCmec type 2 methicillin-resistant Staphylococcus aureus isolate 11218 at MIC after 1 hr by multiplex PCR method
Staphylococcus aureus [23] = experiment: Induction of mecA gene expression in beta-lactamase positive SCCmec type 2 methicillin-resistant Staphylococcus aureus isolate 17256 at MIC after 1 hr by multiplex PCR method
Staphylococcus aureus [24] = experiment: Antibacterial activity against beta-lactamase positive SCCmec type 3 methicillin-resistant Staphylococcus aureus isolate 12617 by broth microdilution method; outline: as §1
Staphylococcus aureus [25] = experiment: Antibacterial activity against beta-lactamase positive SCCmec type 4a methicillin-resistant Staphylococcus aureus isolate 14154 by broth microdilution method; outline: as §1
Staphylococcus aureus [26] = experiment: Antibacterial activity against beta-lactamase positive SCCmec type 3 methicillin-resistant Staphylococcus aureus isolate 12662 by broth microdilution method; outline: as §1
Staphylococcus aureus [27] = experiment: Induction of mecA gene expression in beta-lactamase positive SCCmec type 4a methicillin-resistant Staphylococcus aureus isolate 14154 at MIC after 1 hr by multiplex PCR method
Staphylococcus aureus [28] = experiment: Antibacterial activity against beta-lactamase positive SCCmec type 1 methicillin-resistant Staphylococcus aureus isolate 12575 by broth microdilution method; outline: as §1
Staphylococcus aureus [29] = experiment: Induction of mecA gene expression in beta-lactamase positive SCCmec type 5 methicillin-resistant Staphylococcus aureus isolate 12868 at MIC after 1 hr by multiplex PCR method
Staphylococcus aureus [30] = experiment: Antibacterial activity against beta-lactamase positive SCCmec type 2 methicillin-resistant Staphylococcus aureus isolate 11521 by broth microdilution method; outline: as §1
Staphylococcus aureus [31] = experiment: Induction of mecA gene expression in beta-lactamase positive SCCmec type 1 methicillin-resistant Staphylococcus aureus isolate 11631 at MIC after 1 hr by multiplex PCR method
Staphylococcus aureus [32] = experiment: Induction of mecA gene expression in beta-lactamase positive SCCmec type 4a methicillin-resistant Staphylococcus aureus isolate 11617 at MIC after 1 hr by multiplex PCR method
Staphylococcus aureus [33] = experiment: Antibacterial activity against beta-lactamase positive SCCmec type 3 methicillin-resistant Staphylococcus aureus isolate 12597 by broth microdilution method; outline: as §1
Staphylococcus aureus [34] = experiment: Antibacterial activity against beta-lactamase positive SCCmec type 1 methicillin-resistant Staphylococcus aureus isolate 12192 by broth microdilution method; outline: as §1
Staphylococcus aureus [35] = experiment: Induction of mecA gene expression in beta-lactamase positive SCCmec type 3 methicillin-resistant Staphylococcus aureus isolate 12617 at MIC after 1 hr by multiplex PCR method
Staphylococcus aureus [36] = experiment: Antibacterial activity against beta-lactamase positive SCCmec type 2 methicillin-resistant Staphylococcus aureus isolate 11218 by broth microdilution method; outline: as §1

SMILES	fold change (FC) (Staphylococcus aureus [1])	fold change (FC) (Staphylococcus aureus [2])	fold change (FC) (Staphylococcus aureus [3])	fold change (FC) (Staphylococcus aureus [4])	fold change (FC) (Staphylococcus aureus [5])	fold change (FC) (Staphylococcus aureus [6])	MIC (Staphylococcus aureus [7])	fold change (FC) (Staphylococcus aureus [8])	fold change (FC) (Staphylococcus aureus [9])	fold change (FC) (Staphylococcus aureus [10])	fold change (FC) (Staphylococcus aureus [11])	MIC (Staphylococcus aureus [12])	MIC (Staphylococcus aureus [13])	MIC (Staphylococcus aureus [14])	fold change (FC) (Staphylococcus aureus [15])	MIC (Staphylococcus aureus [16])	MIC (Staphylococcus aureus [17])	MIC (Staphylococcus aureus [18])	MIC (Staphylococcus aureus [19])	MIC (Staphylococcus aureus [20])	other results
Cc1onc(-c2ccccc2)c1C(=O)N[C@@H]1C(=O)N2[C@@H]1SC(C)(C)[C@@H]2C(=O)O [OXACILLIN]	18	2	69	50	41	27	256 µg/mL (≈ 638 µM)	15	31	13	5	> 256 µg/mL	> 256 µg/mL	256 µg/mL (≈ 638 µM)	25	256 µg/mL (≈ 638 µM)	64 µg/mL (≈ 159 µM)	8 µg/mL (≈ 19.9 µM)	4 µg/mL (≈ 9.96 µM)	16 µg/mL (≈ 39.9 µM)	MIC (Staphylococcus aureus [21]): 256 µg/mL (≈ 638 µM); fold change (FC) (Staphylococcus aureus [22]): 3; fold change (FC) (Staphylococcus aureus [23]): 4; MIC (Staphylococcus aureus [24]): > 256 µg/mL; MIC (Staphylococcus aureus [25]): 16 µg/mL (≈ 39.9 µM); MIC (Staphylococcus aureus [26]): 256 µg/mL (≈ 638 µM); fold change (FC) (Staphylococcus aureus [27]): 6; MIC (Staphylococcus aureus [28]): > 256 µg/mL; fold change (FC) (Staphylococcus aureus [29]): 2; MIC (Staphylococcus aureus [30]): 256 µg/mL (≈ 638 µM); fold change (FC) (Staphylococcus aureus [31]): 66; fold change (FC) (Staphylococcus aureus [32]): 5; MIC (Staphylococcus aureus [33]): > 256 µg/mL; MIC (Staphylococcus aureus [34]): > 256 µg/mL; fold change (FC) (Staphylococcus aureus [35]): 50; MIC (Staphylococcus aureus [36]): 32 µg/mL (≈ 79.7 µM)
Nc1nc(/C(=N/O)C(=O)N[C@@H]2C(=O)N3C(C(=O)O)=C(/C=C4\CCN([C@@H]5CCNC5)C4=O)CS[C@H]23)ns1 [CEFTOBIPROLE]	22	5	52	4	53	27	2 µg/mL (≈ 3.74 µM)	3	24	49	14	4 µg/mL (≈ 7.48 µM)	2 µg/mL (≈ 3.74 µM)	1 µg/mL (≈ 1.87 µM)	57	4 µg/mL (≈ 7.48 µM)	0.5 µg/mL (≈ 0.935 µM)	0.5 µg/mL (≈ 0.935 µM)	0.5 µg/mL (≈ 0.935 µM)	1 µg/mL (≈ 1.87 µM)	MIC (Staphylococcus aureus [21]): 4 µg/mL (≈ 7.48 µM); fold change (FC) (Staphylococcus aureus [22]): 3; fold change (FC) (Staphylococcus aureus [23]): 3; MIC (Staphylococcus aureus [24]): 2 µg/mL (≈ 3.74 µM); MIC (Staphylococcus aureus [25]): 1 µg/mL (≈ 1.87 µM); MIC (Staphylococcus aureus [26]): 0.5 µg/mL (≈ 0.935 µM); fold change (FC) (Staphylococcus aureus [27]): 20; MIC (Staphylococcus aureus [28]): 2 µg/mL (≈ 3.74 µM); fold change (FC) (Staphylococcus aureus [29]): 20; MIC (Staphylococcus aureus [30]): 0.5 µg/mL (≈ 0.935 µM); fold change (FC) (Staphylococcus aureus [31]): 65; fold change (FC) (Staphylococcus aureus [32]): 30; MIC (Staphylococcus aureus [33]): 2 µg/mL (≈ 3.74 µM); MIC (Staphylococcus aureus [34]): 2 µg/mL (≈ 3.74 µM); fold change (FC) (Staphylococcus aureus [35]): 38; MIC (Staphylococcus aureus [36]): 0.5 µg/mL (≈ 0.935 µM)
